# Experimental data taken from ChEMBL document CHEMBL1139842, “Effects of azaspiracid-1, a potent cytotoxic agent, on primary neuronal cultures. A structure-activity relationship study” (J Med Chem, 2007).
# Active and inactive are the calls of the source. The rule behind the calls is not given here.
# Columns and labels:
# [1] = Increase in cytosolic calcium concentration in cerebellar granule cell in calcium free medium at 1 uM; assay type: functional, cell-based; details: Mus musculus
# In short: (§1)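 Cultured mouse cerebellar granule cells co-loaded with Fura-2 AM (1 µM) and BCECF-AM (0.5 µM), 10 min at 37 °C, imaged by epifluorescence microscopy in a 37 °C open-bath chamber. Compound applied in calcium-free buffer (pH 7.4) before calcium was restored, or added directly in calcium-containing medium. [Ca2+]c calibrated by the Grynkiewicz method. Means ± SEM of 3-4 experiments in duplicate.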
# [2] = tested on: cerebellar granule cells (mouse); experiment: Cytotoxicity against cerebellar granule neurons at 250 nM by MTT assay after 24 hrs
# [3] = tested on: cerebellar granule cells (mouse); experiment: Increase in cytosolic calcium concentration in cerebellar granule cells in presence of calcium at 1 uM
# [4] = Effect on intracellular pH in presence of calcium in cerebellar granule cells at 1 uM; assay type: functional, cell-based; details: Mus musculus
# In short: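 530-nm emission ratio at 490/440 excitation from 25-30 cells per coverslip, converted to pH by nigericin in situ calibration (pH 6-9). Tested in calcium-free medium then after calcium restoration, or in calcium-containing medium; drug buffer pH 7.4.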
# [5] = Increase in cytosolic calcium concentration in cerebellar granule cells in presence of calcium at 1 uM; assay type: functional; details: Mus musculus; in short: as §1
# [6] = Decrease in intracellular pH in cerebellar granule cells in calcium free medium at 1 uM; assay type: functional
# In short: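 Single-cell imaging at 37 °C in an open-bath chamber, drug buffers at pH 7.4. Compound added in calcium-free buffer, then calcium restored, or added in calcium-containing buffer. Read-out is the 490/440 excitation ratio at 530 nm emission from 25-30 cells per coverslip, converted to pH by nigericin in situ calibration (pH 6-9). Three to five independent experiments, each in duplicate.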
# COLO = experiment: Cytotoxicity against cerebellar granule neurons at 250 nM by MTT assay after 4 hrs; assay type: functional, Mus musculus
# In short: (§2)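 Primary cerebellar granule cells from 7-day-old Swiss mice, cultured 8-11 days in KCl (25 mM) DMEM with 10% fetal calf serum and cytosine arabinoside. Exposed in culture medium to compound (0.5-250 nM range; fragments 250 nM) for 4, 8 or 24 h at 37 °C. Then MTT 500 µg/mL in Locke's buffer for 30 min, SDS lysis, formazan read at 590. IC50 given with 95% confidence intervals.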
# [7] = Cytotoxicity against cerebellar granule neurons by MTT assay; details: mouse, cerebellar granule neurone
# In short: (§3)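 Primary cerebellar granule cells from 7-day-old Swiss mouse cerebella, cultured 8-11 days in DMEM with 25 mM KCl and 10% fetal calf serum; cytosine arabinoside (20 µM) against glia. Compound added in culture medium for 4, 8 or 24 h (0.5-250 nM range; fragments 24 h at 250 nM). MTT (500 µg/mL, 30 min, Locke's buffer), SDS lysis, formazan absorbance at 590. Means ± SEM.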
# [8] = Cytotoxicity assessed as effect on viability of cerebellar granule neurons at 100 nM by MTT assay after 4 hrs; design: species or system Cerebellar granule neurone; details: mouse, read-out: Activity; in short: as §3
# [9] = Cytotoxicity against cerebellar granule neurons by MTT assay after 8 hrs; design: species or system Mus musculus, Cerebellar granule neurone; in short: as §2
# [10] = Cytotoxicity against cerebellar granule neurons by MTT assay after 24 hrs; design: species or system Mus musculus, Cerebellar granule neurone; in short: as §2
# [11] = Mus musculus, Cerebellar granule neurone
# [12] = mouse, cerebellar granule neurone
Structure (SMILES),Activity [1],Activity [2] [%],Activity [3] [nM],Activity [4],Activity [5],Activity ([6]; Mus musculus),further results
C[C@@H]1C[C@H]2O[C@H](CO)C[C@H]2O[C@]12CC[C@@]1(CC=C[C@H](/C=C/CCC(=O)O)O1)O2,inactive,102.59,130,–,–,–,–
"COC(=O)[C@@H](NC(=O)C[C@]12C[C@H](C)C[C@@H](O1)[C@@H]1O[C@@]3(C[C@@H]1O2)NC[C@@H](C)C[C@H]3C)c1ccccc1 (single isomer, unassigned)",inactive,90.02,–,inactive,inactive,–,–
"C[C@H]1CN[C@]2(C[C@H]3O[C@]4(CC(=O)O)C[C@@H](C)C[C@H](O4)[C@H]3O2)[C@@H](C)C1 (single isomer, unassigned)",inactive,110.15,–,inactive,inactive,inactive,–
COC(=O)[C@H](NC(=O)C[C@@]12C[C@@H](C)C[C@H](O1)[C@H]1O[C@]3(C[C@H]1O2)NC[C@H](C)C[C@@H]3C)c1ccccc1,inactive,99.25,–,inactive,inactive,inactive,–
C[C@@H]1C[C@H]2O[C@H](CO)C[C@H]2O[C@@]12CC[C@]1(CC=C[C@@H](/C=C/CCC(=O)O)O1)O2,inactive,100.32,100,–,–,–,–
C[C@H]1C[C@H]2O[C@H](CO)C[C@H]2O[C@]12CC[C@@]1(CC=C[C@H](/C=C/CCC(=O)O)O1)O2,–,98.29,150,–,–,–,–
"COC(=O)[C@@H](NC(=O)C[C@@]12C[C@@H](C)C[C@H](O1)[C@H]1O[C@]3(C[C@H]1O2)NC[C@H](C)C[C@@H]3C)c1ccccc1 (single isomer, unassigned)",inactive,90.49,–,inactive,inactive,inactive,–
C=C(C[C@]12C[C@@H](C)C[C@H](O1)[C@H]1O[C@]3(C[C@H]1O2)NC[C@H](C)C[C@@H]3C)[C@H]1O[C@@](O)([C@H](O)[C@@H]2C[C@H]3O[C@@]4(CC[C@]5(CC=C[C@@H](/C=C/CCC(=O)O)O5)O4)[C@H](C)C[C@H]3O2)[C@H](C)C[C@@H]1C,inactive,–,–,inactive,Active,–,"Activity (COLO): 40%; Activity [6]: -0.15; Activity [7]: Dose-dependent effect and tde; viability at 4 h, 0.1 µM [8]: 40%; IC50 [9, 11]: 32 nM; Activity [9, 12]: 90%; IC50 [10, 11]: 0.87 nM; Activity [10, 12]: 85%"
C=C(CO)[C@H]1O[C@@](O)([C@@H](O)[C@H]2C[C@@H]3O[C@]4(CC[C@@]5(CC=C[C@H](/C=C/CCC(=O)O)O5)O4)[C@@H](C)C[C@@H]3O2)[C@H](C)C[C@@H]1C,inactive,100.57,250,–,–,–,–
C[C@@H]1CN[C@@]2(C[C@@H]3O[C@@]4(CC(=O)O)C[C@H](C)C[C@@H](O4)[C@@H]3O2)[C@H](C)C1,inactive,84.95,–,inactive,inactive,inactive,–
C[C@H]1C[C@@H]2O[C@@H](CO)C[C@@H]2O[C@]12CC[C@@]1(CC=C[C@H](/C=C/CCC(=O)O)O1)O2,–,83.66,150,–,–,–,–
COC(=O)[C@H](NC(=O)C[C@]12C[C@H](C)C[C@@H](O1)[C@@H]1O[C@@]3(C[C@@H]1O2)NC[C@@H](C)C[C@H]3C)c1ccccc1,inactive,99.4,–,inactive,inactive,inactive,–
C=C(CO)[C@H]1O[C@@](O)([C@H](O)[C@@H]2C[C@H]3O[C@@]4(CC[C@]5(CC=C[C@@H](/C=C/CCC(=O)O)O5)O4)[C@H](C)C[C@H]3O2)[C@H](C)C[C@@H]1C,–,99.09,200,–,–,–,–
